Assay results reported in ChEMBL document CHEMBL4325867, “Synthesis and biological evaluation of novel H6 analogues as drug resistance reversal agents” (Eur J Med Chem, 2019).

Assays:
[1] = target: T1, ATP-dependent translocase ABCB1 (Homo sapiens, UniProt P08183); assay: Reversal of P-gp-mediated drug resistance in human KBV cells assessed as potentiation of paclitaxel-induced cytotoxicity by measuring cell survival at 5 uM after 72 hrs by MTT assay (reference value: 98 +/- 19%); assay type: cell-based
T1 sequence (P08183 whole entry): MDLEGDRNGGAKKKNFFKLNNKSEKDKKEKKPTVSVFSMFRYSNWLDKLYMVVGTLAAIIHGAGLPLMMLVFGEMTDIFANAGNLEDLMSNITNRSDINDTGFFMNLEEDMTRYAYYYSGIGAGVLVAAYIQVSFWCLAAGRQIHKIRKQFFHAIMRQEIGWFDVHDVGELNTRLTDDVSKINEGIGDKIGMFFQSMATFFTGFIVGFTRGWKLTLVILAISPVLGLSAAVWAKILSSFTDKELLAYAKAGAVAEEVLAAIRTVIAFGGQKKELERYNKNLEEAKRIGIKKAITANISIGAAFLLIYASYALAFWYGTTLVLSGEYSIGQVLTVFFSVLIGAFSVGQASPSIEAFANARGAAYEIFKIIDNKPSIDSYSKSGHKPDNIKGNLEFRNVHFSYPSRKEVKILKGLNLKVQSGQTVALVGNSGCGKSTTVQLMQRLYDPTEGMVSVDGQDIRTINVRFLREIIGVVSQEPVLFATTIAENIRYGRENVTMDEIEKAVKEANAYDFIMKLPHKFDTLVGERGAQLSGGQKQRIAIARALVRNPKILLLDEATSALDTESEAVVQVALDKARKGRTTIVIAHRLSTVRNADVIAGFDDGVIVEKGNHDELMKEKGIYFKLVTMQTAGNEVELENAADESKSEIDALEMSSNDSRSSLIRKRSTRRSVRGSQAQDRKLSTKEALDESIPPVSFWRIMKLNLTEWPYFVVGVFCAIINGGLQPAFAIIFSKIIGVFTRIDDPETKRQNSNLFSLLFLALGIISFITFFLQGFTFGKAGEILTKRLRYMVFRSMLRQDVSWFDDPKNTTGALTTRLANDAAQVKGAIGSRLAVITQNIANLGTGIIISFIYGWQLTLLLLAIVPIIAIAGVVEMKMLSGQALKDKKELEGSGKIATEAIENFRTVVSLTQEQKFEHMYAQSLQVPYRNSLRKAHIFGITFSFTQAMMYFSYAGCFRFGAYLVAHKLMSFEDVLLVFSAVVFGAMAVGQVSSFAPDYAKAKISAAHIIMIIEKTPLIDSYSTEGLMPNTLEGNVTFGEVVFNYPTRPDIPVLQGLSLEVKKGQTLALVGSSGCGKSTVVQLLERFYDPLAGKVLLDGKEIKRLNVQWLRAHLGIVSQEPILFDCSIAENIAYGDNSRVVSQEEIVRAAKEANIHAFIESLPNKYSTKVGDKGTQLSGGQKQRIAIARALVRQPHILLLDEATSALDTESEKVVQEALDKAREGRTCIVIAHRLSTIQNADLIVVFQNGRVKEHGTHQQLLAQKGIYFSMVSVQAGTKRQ

[2] = Cytotoxicity against human KBV cells assessed as cell survival at 5 uM after 72 hrs by MTT assay relative to control; assay type: cell-based; conditions: read-out: Survival
Method in brief: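 KBV cells (RPMI-1640 with 10% heat-inactivated FCS, 37 °C, 5% CO2, log-phase) were seeded in 96-well plates and exposed to compound alone at 5 µM for 72 h. MTT was added and incubated, then DMSO was added. OD was read at 570 nm and survival rate was calculated.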

[3] = n-octanol/aqueous buffer solution partition coefficient, log P of the compound at pH 6.8 after 4 hrs by HPLC method; assay type: physicochemical
Method in brief: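 Shake-flask partition between n-octanol and pH 6.8 buffer at a 1:1 ratio, room temperature, shaken 4 h. Compound concentration in each phase measured by HPLC.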

[4] = target: T1, ATP-dependent translocase ABCB1; assay: Reversal of P-gp-mediated drug resistance in human KBV cells assessed as potentiation of paclitaxel-induced cytotoxicity by measuring fold reduction in paclitaxel IC50 at 10 uM after 72 hrs by MTT assay relative to paclitaxel alone; assay type: cell-based
Method in brief: (§1)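 KBV cells cultured in RPMI-1640 with 10% heat-inactivated fetal calf serum at 37°C, 5% CO2, and used in log phase. Seeded in 96-well plates. Exposed to paclitaxel with or without modulator (5 or 10 µM) for 24, 48 or 72 h. MTT added, formazan dissolved in DMSO, OD read at 570 nm. Survival rate used to derive paclitaxel IC50. RF taken as the fold reduction of IC50 relative to paclitaxel alone.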

[5] = target: T1, ATP-dependent translocase ABCB1; assay: Reversal of P-gp-mediated drug resistance in human KBV cells assessed as potentiation of paclitaxel-induced cytotoxicity by measuring fold reduction in paclitaxel IC50 at 5 uM after 72 hrs by MTT assay relative to paclitaxel alone; assay type: cell-based; method in brief: as §1

SMILES | Survival [1] [%] | viability at 72 h, 5 µM [2] [%] | logD at 4 h [3] | fold change (FC) [4] | fold change (FC) [5]
CC1(C)CC[C@]2(C(=O)On3nnc4ccccc43)CC[C@]3(C)C(C(=O)C[C@@H]4[C@@]5(C)CCC(=O)[C@@](C)(CO)[C@@H]5CC[C@]43C)[C@@H]2C1 (stereo partly drawn) | 127 | 110 | 0.14 | – | –
CC1(C)CC[C@]2(C(=O)N[C@@H](CC(=O)O)C(=O)O)CC[C@]3(C)C(=CC[C@@H]4[C@@]5(C)Cc6nccnc6[C@@](C)(CO)[C@@H]5CC[C@]43C)[C@@H]2C1 | 81 | 90 | -0.39 | – | –
CC1(C)CC[C@]2(C(=O)OCCOC(=O)[C@]34CCC(C)(C)C[C@H]3C3=CC[C@@H]5[C@@]6(C)CC[C@H](O)[C@@](C)(CO)[C@@H]6CC[C@@]5(C)[C@]3(C)CC4)CC[C@]3(C)C(=CC[C@@H]4[C@@]5(C)CC[C@H](O)[C@@](C)(CO)[C@@H]5CC[C@]43C)[C@@H]2C1 | 37 | 136 | – | – | –
CC1(C)CC[C@]2(C(=O)OCCCCCOC(=O)[C@]34CCC(C)(C)C[C@H]3C3=CC[C@@H]5[C@@]6(C)CC[C@H](O)[C@@](C)(CO)[C@@H]6CC[C@@]5(C)[C@]3(C)CC4)CC[C@]3(C)C(=CC[C@@H]4[C@@]5(C)CC[C@H](O)[C@@](C)(CO)[C@@H]5CC[C@]43C)[C@@H]2C1 | 42 | 123 | – | – | –
CC1(C)CC[C@]2(C(=O)n3ccnc3)CC[C@]3(C)C(=CC[C@@H]4[C@@]5(C)CC[C@H](O)[C@@](C)(CO)[C@@H]5CC[C@]43C)[C@@H]2C1 | – | – | -0.4 | – | –
CC1(C)CC[C@]2(C(=O)N3CCC[C@H]3C(=O)O)CC[C@]3(C)C(=CC[C@@H]4[C@@]5(C)Cc6nccnc6[C@@](C)(CO)[C@@H]5CC[C@]43C)[C@@H]2C1 | 91 | 121 | 0.38 | – | –
CC1(C)CC[C@]2(C(=O)OCCN)CC[C@]3(C)C(=CC[C@@H]4[C@@]5(C)Cc6nccnc6[C@@](C)(CO)[C@@H]5CC[C@]43C)[C@@H]2C1 | 24 | 116 | 0.36 | – | –
CC1(C)CC[C@]2(C(=O)ONC(=O)CCC(=O)O)CC[C@]3(C)C(=CC[C@@H]4[C@@]5(C)Cc6nccnc6[C@@](C)(CO)[C@@H]5CC[C@]43C)[C@@H]2C1 | 112 | 89 | -0.78 | – | –
CC1(C)CC[C@]2(C(=O)O)CC[C@]3(C)C(=CC[C@@H]4[C@@]5(C)CC[C@H](O)[C@@](C)(CO)[C@@H]5CC[C@]43C)[C@@H]2C1 [HEDERAGENIN] | 100 | – | – | – | –
CC1(C)CC[C@]2(C(=O)O)CC[C@]3(C)C(=CC[C@@H]4[C@@]5(C)Cc6nccnc6[C@@](C)(COC(=O)c6ccccc6C(=O)O)[C@@H]5CC[C@]43C)[C@@H]2C1 | 85 | 116 | -0.66 | – | –
CC1(C)CC[C@]2(C(=O)O)CC[C@]3(C)C(=CC[C@@H]4[C@@]5(C)Cc6nccnc6[C@@](C)(CO)[C@@H]5CC[C@]43C)[C@@H]2C1 | 61 | 89 | 0.24 | – | –
CC1(C)CC[C@]2(C(=O)On3nnc4ccc(Cl)cc43)CC[C@]3(C)C(=CC[C@@H]4[C@@]5(C)CC[C@H](O)[C@@](C)(CO)[C@@H]5CC[C@]43C)[C@@H]2C1 | 111 | 97 | -0.75 | – | –
CC1(C)CC[C@]2(C(=O)OCCCOC(=O)[C@]34CCC(C)(C)C[C@H]3C3=CC[C@@H]5[C@@]6(C)CC[C@H](O)[C@@](C)(CO)[C@@H]6CC[C@@]5(C)[C@]3(C)CC4)CC[C@]3(C)C(=CC[C@@H]4[C@@]5(C)CC[C@H](O)[C@@](C)(CO)[C@@H]5CC[C@]43C)[C@@H]2C1 | 45 | 107 | – | – | –
CC1(C)CC[C@]2(C(=O)NCC(=O)O)CC[C@]3(C)C(=CC[C@@H]4[C@@]5(C)Cc6nccnc6[C@@](C)(CO)[C@@H]5CC[C@]43C)[C@@H]2C1 | 101 | 96 | -0.43 | – | –
CC1(C)CC[C@]2(C(=O)N[C@@H](Cc3ccccc3)C(=O)O)CC[C@]3(C)C(=CC[C@@H]4[C@@]5(C)Cc6nccnc6[C@@](C)(CO)[C@@H]5CC[C@]43C)[C@@H]2C1 | 129 | 94 | -0.32 | – | –
COC(=O)CCC(=O)NOC(=O)[C@]12CCC(C)(C)C[C@H]1C1=CC[C@@H]3[C@@]4(C)Cc5nccnc5[C@@](C)(CO)[C@@H]4CC[C@@]3(C)[C@]1(C)CC2 | 32 | 86 | -1.24 | – | –

SMILES | Survival [1] [%] | viability at 72 h, 5 µM [2] [%] | logD at 4 h [3] | fold change (FC) [4] | fold change (FC) [5]
COc1ccc(CCN(C)CCCC(C#N)(c2ccc(OC)c(OC)c2)C(C)C)cc1OC (stereo not drawn) | 23 | – | – | – | –
CC1(C)CC[C@]2(C(=O)O)CC[C@]3(C)C(=CC[C@@H]4[C@@]5(C)Cc6nccnc6[C@@](C)(COC(=O)C6CCCCC6C(=O)O)[C@@H]5CC[C@]43C)[C@@H]2C1 (stereo partly drawn) | 100 | 95 | -0.33 | – | –
CC1(C)CC[C@]2(C(=O)On3nnc4ccc(Cl)cc43)CC[C@]3(C)C(C(=O)C[C@@H]4[C@@]5(C)CCC(=O)[C@@](C)(CO)[C@@H]5CC[C@]43C)[C@@H]2C1 (stereo partly drawn) | 112 | 98 | 0.1 | – | –
CC1(C)CC[C@]2(C(=O)N[C@@H](CO)C(=O)O)CC[C@]3(C)C(=CC[C@@H]4[C@@]5(C)Cc6nccnc6[C@@](C)(CO)[C@@H]5CC[C@]43C)[C@@H]2C1 | 76 | 102 | -0.11 | – | –
CC(C)[C@H](NC(=O)[C@]12CCC(C)(C)C[C@H]1C1=CC[C@@H]3[C@@]4(C)Cc5nccnc5[C@@](C)(CO)[C@@H]4CC[C@@]3(C)[C@]1(C)CC2)C(=O)O | 114 | 83 | -0.78 | – | –
CC1(C)CC[C@]2(C(=O)On3nnc4cccnc43)CC[C@]3(C)C(=CC[C@@H]4[C@@]5(C)CC[C@H](O)[C@@](C)(CO)[C@@H]5CC[C@]43C)[C@@H]2C1 | 115 | 94 | -0.23 | – | –
CC1(C)CC[C@]2(C(=O)O)CC[C@]3(C)C(=CC[C@@H]4[C@@]5(C)Cc6nccnc6[C@@](C)(COC(=O)CCC(=O)O)[C@@H]5CC[C@]43C)[C@@H]2C1 | 102 | 96 | -0.28 | – | –
Cl.Cl.Cl.O[C@@H](COc1cccc2ncccc12)CN1CCN([C@@H]2c3ccccc3[C@@H]3[C@H](c4ccccc42)C3(F)F)CC1 [ZOSUQUIDAR TRIHYDROCHLORIDE] | – | – | – | 114.11 | 32.5
CC1(C)CC[C@]2(C(=O)OCCCCOC(=O)[C@]34CCC(C)(C)C[C@H]3C3=CC[C@@H]5[C@@]6(C)CC[C@H](O)[C@@](C)(CO)[C@@H]6CC[C@@]5(C)[C@]3(C)CC4)CC[C@]3(C)C(=CC[C@@H]4[C@@]5(C)CC[C@H](O)[C@@](C)(CO)[C@@H]5CC[C@]43C)[C@@H]2C1 | 44 | 92 | – | – | –
CSCC[C@H](NC(=O)[C@]12CCC(C)(C)C[C@H]1C1=CC[C@@H]3[C@@]4(C)Cc5nccnc5[C@@](C)(CO)[C@@H]4CC[C@@]3(C)[C@]1(C)CC2)C(=O)O | 94 | 94 | -0.2 | – | –
CC1(C)CC[C@]2(C(=O)N[C@@H](Cc3ccc(O)cc3)C(=O)O)CC[C@]3(C)C(=CC[C@@H]4[C@@]5(C)Cc6nccnc6[C@@](C)(CO)[C@@H]5CC[C@]43C)[C@@H]2C1 | 68 | 76 | -0.03 | – | –
C[C@H](NC(=O)[C@]12CCC(C)(C)C[C@H]1C1=CC[C@@H]3[C@@]4(C)Cc5nccnc5[C@@](C)(CO)[C@@H]4CC[C@@]3(C)[C@]1(C)CC2)C(=O)O | 264 | 98 | -1.07 | – | –
CC1(C)CC[C@]2(C(=O)N[C@@H](CCC(=O)O)C(=O)O)CC[C@]3(C)C(=CC[C@@H]4[C@@]5(C)Cc6nccnc6[C@@](C)(CO)[C@@H]5CC[C@]43C)[C@@H]2C1 | 80 | 91 | -0.66 | – | –
CC(C)C[C@H](NC(=O)[C@]12CCC(C)(C)C[C@H]1C1=CC[C@@H]3[C@@]4(C)Cc5nccnc5[C@@](C)(CO)[C@@H]4CC[C@@]3(C)[C@]1(C)CC2)C(=O)O | 76 | 130 | 0.08 | – | –
COc1cc2c(cc1OC)CN(CCc1ccc(NC(=O)c3cc(OC)c(OC)cc3NC(=O)c3cnc4ccccc4c3)cc1)CC2 | – | – | – | 89.41 | 75.95
CC1(C)CC[C@]2(C(=O)O)CC[C@]3(C)C(C(=O)C[C@@H]4[C@@]5(C)CCC(=O)[C@@](C)(CO)[C@@H]5CC[C@]43C)[C@@H]2C1 (stereo partly drawn) | 104 | 102 | – | – | –
